Reference: ChEMBL document CHEMBL1255376, “Comparative surveillance study of telavancin activity against recently collected gram-positive clinical isolates from across the United States” (2008)

Key:
Enterococcus faecium [1] = assay: Antibacterial activity against vancomycin- and teichoplanin-nonsusceptible Enterococcus faecium clinical isolate by broth microdilution method; format: functional
How it was run: (§1)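 MICs by CLSI broth microdilution in frozen trays pre-loaded with serial dilutions of each agent. Quality-control strains run in parallel: E. faecalis ATCC 29212 and ATCC 51299, S. aureus ATCC 29213, S. pneumoniae ATCC 49619. Comparator susceptibility categories follow CLSI breakpoints. Methicillin resistance in staphylococci assigned from the oxacillin MIC.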

[2] = tested on: Staphylococcus saprophyticus; assay: Antibacterial activity against methicillin-resistant coagulase-negative Staphylococcus saprophyticus clinical isolate by broth microdilution method; format: functional; how it was run: as §1
Streptococcus oralis = assay: Antibacterial activity against Streptococcus oralis clinical isolate by broth microdilution method; format: functional
How it was run: (§2)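 MIC by CLSI broth microdilution in frozen microtiter trays holding serial dilutions of each agent, prepared from standard laboratory powders. E. faecalis ATCC 29212 and ATCC 51299, S. aureus ATCC 29213 and S. pneumoniae ATCC 49619 run in parallel as quality-control strains. Comparator susceptibility interpreted with CLSI breakpoints.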

[3] = Antibacterial activity against Streptococcus sp. Group G clinical isolate by broth microdilution method; format: functional; how it was run: as §2
Staphylococcus aureus [4] = assay: Antibacterial activity against daptomycin-nonsusceptible Staphylococcus aureus isolate 1171055 by broth microdilution method; format: functional; how it was run: as §1
Staphylococcus aureus [5] = assay: Antibacterial activity against daptomycin-nonsusceptible Staphylococcus aureus isolate 1176127 by broth microdilution method; format: functional; how it was run: as §1
Staphylococcus [6] = assay: Antibacterial activity against daptomycin-nonsusceptible coagulase-negative Staphylococcus isolate 1285835 by broth microdilution method; format: functional; how it was run: as §2
Staphylococcus [7] = assay: Antibacterial activity against methicillin-susceptible coagulase-negative unspeciated Staphylococcus clinical isolate by broth microdilution method; format: functional; how it was run: as §1
Streptococcus pyogenes = assay: Antibacterial activity against Streptococcus pyogenes clinical isolate by broth microdilution method; format: functional; how it was run: as §2
Staphylococcus warneri = assay: Antibacterial activity against methicillin-susceptible coagulase-negative Staphylococcus warneri clinical isolate by broth microdilution method; format: functional; how it was run: as §1
Staphylococcus aureus [8] = assay: Antibacterial activity against daptomycin-nonsusceptible Staphylococcus aureus isolate 1285404 by broth microdilution method
[9] = tested on: Staphylococcus haemolyticus; assay: Antibacterial activity against methicillin-susceptible coagulase-negative Staphylococcus haemolyticus clinical isolate by broth microdilution method; format: functional; how it was run: as §1
Enterococcus faecium [10] = assay: Antibacterial activity against vancomycin-resistant and teichoplanin-susceptible Enterococcus faecium clinical isolate by broth microdilution method; format: functional; how it was run: as §1
Staphylococcus hominis = assay: Antibacterial activity against methicillin-resistant coagulase-negative Staphylococcus hominis clinical isolate by broth microdilution method; format: functional; how it was run: as §1
[11] = tested on: Staphylococcus epidermidis; assay: Antibacterial activity against methicillin-susceptible coagulase-negative Staphylococcus epidermidis clinical isolate by broth microdilution method; format: functional; how it was run: as §1
Staphylococcus capitis = assay: Antibacterial activity against methicillin-susceptible coagulase-negative Staphylococcus capitis clinical isolate by broth microdilution method; format: functional; how it was run: as §1
[12] = tested on: Staphylococcus haemolyticus; assay: Antibacterial activity against methicillin-resistant coagulase-negative Staphylococcus haemolyticus clinical isolate by broth microdilution method; format: functional; how it was run: as §1
Mammaliicoccus sciuri = assay: Antibacterial activity against methicillin-susceptible coagulase-negative Staphylococcus sciuri clinical isolate by broth microdilution method; format: functional; how it was run: as §1
[13] = tested on: Staphylococcus epidermidis; assay: Antibacterial activity against methicillin-resistant coagulase-negative Staphylococcus epidermidis clinical isolate by broth microdilution method; format: functional; how it was run: as §1
Staphylococcus simulans = assay: Antibacterial activity against methicillin-resistant coagulase-negative Staphylococcus simulans clinical isolate by broth microdilution method; format: functional; how it was run: as §1
Staphylococcus xylosus [14] = assay: Antibacterial activity against methicillin-susceptible coagulase-negative Staphylococcus xylosus clinical isolate by broth microdilution method; format: functional; how it was run: as §1
Staphylococcus [15] = assay: Antibacterial activity against methicillin-resistant coagulase-negative unspeciated Staphylococcus clinical isolate by broth microdilution method; format: functional; how it was run: as §1
Staphylococcus xylosus [16] = assay: Antibacterial activity against methicillin-resistant coagulase-negative Staphylococcus xylosus clinical isolate by broth microdilution method; format: functional; how it was run: as §1
Streptococcus sanguinis = assay: Antibacterial activity against Streptococcus sanguinis clinical isolate by broth microdilution method; format: functional; how it was run: as §2
Streptococcus sp. = assay: Antibacterial activity against Streptococcus sp. clinical isolate by broth microdilution method; format: functional
How it was run: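 MIC by CLSI broth microdilution in frozen microtiter trays holding serial dilutions of each agent, prepared from standard laboratory powders. Comparator susceptibility interpreted with CLSI breakpoints.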

CCCCCCCCCC(=O)N[C@@H](Cc1c[nH]c2ccccc12)C(=O)N[C@H](CC(N)=O)C(=O)N[C@@H](CC(=O)O)C(=O)N[C@@H]1C(=O)NCC(=O)N[C@@H](CCCN)C(=O)N[C@@H](CC(=O)O)C(=O)N[C@H](C)C(=O)N[C@@H](CC(=O)O)C(=O)NCC(=O)N[C@H](CO)C(=O)N[C@@H]([C@H](C)CC(=O)O)C(=O)N[C@@H](CC(=O)c2ccccc2N)C(=O)O[C@@H]1C
> 1 µg/mL: MIC (Staphylococcus aureus [4]) | MIC (Staphylococcus aureus [5]) | MIC (Staphylococcus [6]) | MIC (Staphylococcus aureus [8])
2 µg/mL: MIC50 (Enterococcus faecium [1]) | MIC50 (Enterococcus faecium [10])
0.06 µg/mL: MIC50 [3] | MIC50 (Streptococcus pyogenes) | MIC90 (Streptococcus pyogenes)
0.25 µg/mL: MIC50 (Streptococcus oralis) | MIC90 [3] | MIC50 (Streptococcus sanguinis) | MIC50 (Streptococcus sp.)
0.5 µg/mL: MIC50 [2] | MIC50 (Staphylococcus [7]) | MIC50 (Staphylococcus warneri) | MIC50 [9] | MIC50 (Staphylococcus hominis) | MIC50 [11] | MIC50 (Staphylococcus capitis) | MIC50 [12] | MIC50 (Mammaliicoccus sciuri) | MIC50 [13] | MIC50 (Staphylococcus simulans) | MIC50 (Staphylococcus xylosus [14]) | MIC50 (Staphylococcus [15]) | MIC50 (Staphylococcus xylosus [16])
1 µg/mL: MIC90 [2] | MIC90 (Streptococcus oralis) | MIC90 (Staphylococcus [7]) | MIC90 (Staphylococcus warneri) | MIC90 [9] | MIC90 (Staphylococcus hominis) | MIC90 [11] | MIC90 (Staphylococcus capitis) | MIC90 [12] | MIC90 (Mammaliicoccus sciuri) | MIC90 [13] | MIC90 (Staphylococcus simulans) | MIC90 (Staphylococcus xylosus [14]) | MIC90 (Staphylococcus [15]) | MIC90 (Staphylococcus xylosus [16]) | MIC90 (Streptococcus sanguinis)
4 µg/mL: MIC90 (Enterococcus faecium [1]) | MIC90 (Enterococcus faecium [10])
